A short description of this series: Toxicity liver stage against HepG2, at 10uM. The class given is cell-based. Set-up: test concentration 10 uM, cell line HepG2-A16-CD81EGFP. Particulars: human, HepG2-A16-CD81EGFP cells; read-out: INHIBITION
In short, it runs like this:
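Uninfected HepG2-A16-CD81EGFP cells, 3 × 10^3 per well, 1536-well, plated on prespotted compound at 10 μM final, parasite-free screening media added to match infected plates; puromycin 10 μM positive, DMSO 0.5% negative; run in parallel with 48 h PbLuc assay at 37 °C, 5% CO2; viability by CellTiter-Glo luminescence, normalized to controls.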
Take `O=C1CC2(CCCC2)CN1CCOc1ccc(F)cc1`: the cytotoxicity at 10 µM worked out at 1.05%.

Turning to `COc1nn(C)c2c1CCCN(S(=O)(=O)c1cccc(F)c1)C2`, the cytotoxicity at 10 µM is -129%.

Regarding `O=C(CCNC(=O)C1CCCC1)NCc1ccccc1Cn1cncn1`, the cytotoxicity at 10 µM is -5.63%.

`CC(C)=CCN1Cc2nnc(C3CCOCC3)n2C(Cc2c[nH]cn2)C1` (stereo not drawn): the cytotoxicity at 10 µM was -9.36%.

In the case of `Cc1nccc(-c2cccc(NCC(=O)N3CCOCC3)c2)n1`, the cytotoxicity at 10 µM was -0.269%.

Consider `CCc1nc(CN(C)C(=O)CSC)no1`, for which the cytotoxicity at 10 µM amounted to 2.25%.

As for `CN(C)C(=O)CCN1CC(c2ccccc2)(c2ccccc2)CCC1=O`, the cytotoxicity at 10 µM was 0.284%.

Regarding `CCn1cc(NC(=O)C(C)n2ncc(Cl)c2C)c(C(=O)NCC(C)C)n1` (stereo not drawn), the cytotoxicity at 10 µM came to 0.557%.

Regarding `CCNc1ccc(-c2ccnc3c2ccn3C)nn1`, the cytotoxicity at 10 µM was -18.1%.

Turning to `CCCC(=O)N(Cc1ccncc1)C(C)CC` (stereo not drawn), the cytotoxicity at 10 µM was determined as 9.66%.

Regarding `c1ccc2ncc(CC3CNCCOC3)cc2c1` (stereo not drawn), the cytotoxicity at 10 µM is -3.93%.

Consider `O=C1CC[C@H]2CN(Cc3cccc(F)c3)CC[C@H]2N1CCc1c[nH]cn1`, for which the cytotoxicity at 10 µM was -1.04%.

For the compound `CC(C)(C)c1nnc(CN2CCOC(Cn3cncn3)C2)o1` (stereo not drawn), the cytotoxicity at 10 µM is -1.5%.

With `Cc1cncc(C(=O)N2CCNCC2C(=O)NCc2ccncc2)c1` (stereo not drawn), the cytotoxicity at 10 µM was -4%.

Consider `CN(C)CC1CN(Cc2cccc(C#N)c2)Cc2nccn2C1` (stereo not drawn), for which the cytotoxicity at 10 µM was -124%.

Regarding `O=C(c1ccc(-c2cccc3c2CCNC3)o1)N1CCCCC1`, the cytotoxicity at 10 µM turned out to be 3.67%.

In the case of `CCCc1nnc(NC(C)c2ccc(F)cc2)o1` (stereo not drawn), the cytotoxicity at 10 µM is 2.08%.

As for `COCCCNC(=O)Cn1c(C)cc(=O)n2nc(-c3cccs3)nc12`, the cytotoxicity at 10 µM turned out to be 2.05%.

In the case of `COC(=O)CNC(=O)Cn1ccc2cccc(OC)c21`, the cytotoxicity at 10 µM was -34.9%.

Turning to `COc1c(CNCc2ccc3c(c2)OCO3)c(C(C)C)nn1C`, the cytotoxicity at 10 µM came to 0.745%.

As to `Cc1cccc(C(C(=O)N2CC(c3ccccn3)C2)N(C)C)c1` (stereo not drawn), the cytotoxicity at 10 µM was -13.1%.

`COc1cccc(N2CCN(Cc3ccc4occc4c3)CC2=O)c1`: the cytotoxicity at 10 µM came to 24%.

As to `CCCN1C[C@@H]2CC[C@H]1CN(c1nnc(C(C)C)s1)C2`, the cytotoxicity at 10 µM is -11.4%.

In the case of `O=C(CCc1nc2cccnc2[nH]1)NCc1cccnc1`, the cytotoxicity at 10 µM came to 7.72%.

Turning to `Cc1nc(CC(=O)N(CCN2CCOCC2)Cc2ccco2)c(C)s1`, the cytotoxicity at 10 µM was -3.71%.

`O=C(Nc1cccc(F)c1)N1CCN(Cc2noc(C3CC3)n2)CC1`: the cytotoxicity at 10 µM was 3.8%.

For `COc1ccc(-c2cc(C[C@@H]3C[C@H](N(C)C)C3(C)C)no2)cc1`, the cytotoxicity at 10 µM was -1.3%.

For `NC(=O)c1c(-c2ccc(Cl)cc2Cl)csc1NC(=O)CCCC(=O)O`, the cytotoxicity at 10 µM is 5.97%.

On to `COC(=O)NCC(=O)N1CCCn2nc(CN3CC[C@H](F)C3)cc2C1`, for which the cytotoxicity at 10 µM was found to be 13%.

Turning to `Cn1cncc1C(=O)N1CCOC2(COCCN(CC3CC3)C2)C1` (stereo not drawn), the cytotoxicity at 10 µM turned out to be 9.17%.

Take `CCn1ncc2c(C(F)(F)F)cc(-c3cnn(C)c3)nc21`: the cytotoxicity at 10 µM came out at 3.67%.

Consider `O=S1(=O)NC(c2ccnc(N3CCCCC3)n2)=Nc2ccccc21`, for which the cytotoxicity at 10 µM amounted to 18.3%.

Consider `COCc1cc(CNCc2c(C)n(CC(N)=O)c3ccccc23)n[nH]1`, for which the cytotoxicity at 10 µM was -0.31%.

Consider `CCN1CCC(N2CCC(c3nc(C)cc(C)n3)C2)CC1` (stereo not drawn), for which the cytotoxicity at 10 µM came out at 5.15%.

With `Cc1cc(-c2cc(F)ccc2C(=O)O)nc(C2CCCN(C)C2)n1` (stereo not drawn), the cytotoxicity at 10 µM was -11.4%.

As to `Cc1cccnc1Nc1nccc(C2CN(CC(N)=O)C2)n1`, the cytotoxicity at 10 µM was -34.3%.

Take `O=C(CCNC(=O)c1cnccn1)Nc1ncc[nH]1`: the cytotoxicity at 10 µM is -44.7%.

For `CCN1C(=O)CCCC12CCCN(C(=O)c1cc(C)oc1C)C2` (stereo not drawn), the cytotoxicity at 10 µM was 4.09%.

Regarding `COc1ccc(C(C#N)NC(=O)CC2=CCCCC2)c(OC)c1` (stereo not drawn), the cytotoxicity at 10 µM stood at 10.7%.

Regarding `c1cnc(NCc2cncc3c2CCN(CC2CC2)C3)nc1`, the cytotoxicity at 10 µM is -101%.

Take `Cc1ncccc1C(=O)NC1CC(=O)N(CC(F)(F)F)C1` (stereo not drawn): the cytotoxicity at 10 µM came to 1.2%.

For the compound `Cc1cccc(N2CCN(CCC(=O)NCc3ccc(C)s3)CC2)c1`, the cytotoxicity at 10 µM is -0.432%.

With `Cc1ncsc1CCN(C)C(=O)CN1CCCCCC1=O`, the cytotoxicity at 10 µM is -7.67%.

Regarding `CN1CCCC1c1cncc(C(=O)NCCN2CCCC2)n1` (stereo not drawn), the cytotoxicity at 10 µM was 8.6%.

As for `CS(=O)(=O)NCCC1CN(Cc2ccccc2F)CCO1` (stereo not drawn), the cytotoxicity at 10 µM is -7.31%.

Regarding `COC(=O)c1ccc(N2CCN(C(=O)c3cnc(C)cn3)C(C)C2)cc1` (stereo not drawn), the cytotoxicity at 10 µM stood at 3.09%.

Take `COc1ccccc1-c1nc(C(=O)N2CCOCC2)n2ccncc12`: the cytotoxicity at 10 µM amounted to 11.9%.

In the case of `COc1ccc(CN2CC(O)CN(C(=O)CC(C)C)CC2=O)cc1` (stereo not drawn), the cytotoxicity at 10 µM was -0.634%.

Regarding `O=C1O[C@@H]2CN(Cc3cc4ccccc4s3)C[C@@H]2N1Cc1ccccn1`, the cytotoxicity at 10 µM came out at 10.2%.

For the compound `CC(C)c1n[nH]c(C2CN(C(=O)C3=COCC3)CCO2)n1` (stereo not drawn), the cytotoxicity at 10 µM was -7.99%.

As for `CCn1cc(NC(=O)C2CCN(CC(=O)N3CCOCC3)CC2)cn1`, the cytotoxicity at 10 µM was -3.46%.

For the compound `O=C(Cc1ccccc1)N1CCC2(CCN2Cc2ccc(F)cc2)C1` (stereo not drawn), the cytotoxicity at 10 µM was 2.17%.

Regarding `CCc1cc(N(C)CCc2c(C)n[nH]c2C)ncn1`, the cytotoxicity at 10 µM was -4.45%.

Regarding `CS(=O)(=O)N1C[C@@H]2C[C@H](C(=O)N3CCOCC3)[C@H](C1)O2`, the cytotoxicity at 10 µM is -2.92%.

Regarding `Cc1n[nH]c(NC(=O)c2ccc(COCC(F)(F)F)cc2)c1C`, the cytotoxicity at 10 µM was -0.81%.

With `COCCCNC(=O)CN(C)C(=O)c1cc(Cl)ccc1O`, the cytotoxicity at 10 µM is -1.84%.

Take `COc1ccc(CN2CCCn3cnc(COC(C)C)c3C2)cc1`: the cytotoxicity at 10 µM is -74.9%.

With `CCC(CC)NC(=O)Cn1nc(C)nc1-c1ccccc1`, the cytotoxicity at 10 µM is -7.22%.

Consider `Cc1ccc(C(=O)N2C[C@@H](NS(C)(=O)=O)[C@H](C(C)C)C2)cc1O`, for which the cytotoxicity at 10 µM is -2.62%.

Turning to `CC(Sc1nnnn1C1CCOCC1)C(=O)NC1CCCCC1` (stereo not drawn), the cytotoxicity at 10 µM was determined as 18.3%.

For the compound `Cc1ccnc(OC[C@]23COC[C@H]2CN(C(=O)Cc2ccsc2)C3)n1`, the cytotoxicity at 10 µM is -0.376%.

As for `CC(=O)N1CCCC1c1nc(C)c2c(n1)N(Cc1ccccn1)CCC2` (stereo not drawn), the cytotoxicity at 10 µM came out at 0.711%.

`CCc1nc(C(=O)N2CCCCC2)nn1-c1ccccc1Cl`: the cytotoxicity at 10 µM amounted to 2.1%.

With `CN(C)c1cc(C(=O)NC2(c3cccc(F)c3)CCOCC2)ccn1`, the cytotoxicity at 10 µM is -1.31%.

In the case of `CN1CCCC1CCNC(=O)Nc1ccccc1` (stereo not drawn), the cytotoxicity at 10 µM stood at 0.238%.

Turning to `CCN(CC(=O)NC)S(=O)(=O)c1cnc2c(c1)c(C)nn2C`, the cytotoxicity at 10 µM is -1.56%.

As to `O=c1[nH]c(-c2ccccc2)nc2c1CCN(S(=O)(=O)N1CCCC1)C2`, the cytotoxicity at 10 µM was 3.86%.

Turning to `O=C(c1csc(C2CC2)n1)N1CCCCC1Cn1cccn1` (stereo not drawn), the cytotoxicity at 10 µM was determined as 0.745%.

For `Cc1nc(C)n(CC2CN(c3ncnc4[nH]ccc34)CCO2)n1` (stereo not drawn), the cytotoxicity at 10 µM was determined as 0.433%.

`Cc1nn(C)c(C)c1CN(CCO)C(=O)C1COc2ccccc2C1` (stereo not drawn): the cytotoxicity at 10 µM is -8.07%.

On to `Cc1ncsc1CCN(C)C(=O)CN1CC2(CCNCC2)OC1=O`, for which the cytotoxicity at 10 µM was -7.33%.

As for `COCCn1cnnc1CN(C)c1nc(N)ncc1C`, the cytotoxicity at 10 µM is -7.85%.

For the compound `Cc1csc(NC(=O)NCCCN2CCC(C(N)=O)CC2)n1`, the cytotoxicity at 10 µM was determined as 2.48%.

Consider `CCNc1ncc(C(=O)NCCNc2ccncc2C)cn1`, for which the cytotoxicity at 10 µM is -6.83%.

Take `Cc1ccc(Oc2ncccc2CNC(=O)C2COC(=O)N2)c(F)c1F` (stereo not drawn): the cytotoxicity at 10 µM was found to be 1.82%.

With `CC(C)(C)NC(=O)C1CSCN1S(=O)(=O)c1cccc(F)c1` (stereo not drawn), the cytotoxicity at 10 µM is -16.7%.

As to `Cc1cc(C2CCCCCN2Cc2cn(C)nc2C)no1` (stereo not drawn), the cytotoxicity at 10 µM was -20.4%.

On to `CCCOC(=O)N1CCC(c2nnc(Cn3cccn3)n2C2CC2)CC1`, for which the cytotoxicity at 10 µM was -8.52%.

Turning to `O=C(NCCn1ccnc1)C1COCC(=O)N1Cc1ccccc1` (stereo not drawn), the cytotoxicity at 10 µM worked out at 8.19%.

Consider `Cn1cc(CN2CCCC(CCCc3ccccn3)(C(N)=O)C2)cn1` (stereo not drawn), for which the cytotoxicity at 10 µM was -24.5%.

In the case of `COc1c(CNC(c2nccn2C)C(C)C)c(C)nn1C` (stereo not drawn), the cytotoxicity at 10 µM is -7.46%.

As for `CCOc1cc(CN(C)CCC#N)ccc1OC(F)F`, the cytotoxicity at 10 µM is -5.81%.

`COCCCN(CCOC)Cc1nc2c(cnn2C)c(=O)[nH]1`: the cytotoxicity at 10 µM was -5.72%.

In the case of `C=c1occc1=C1NN=C2SC(C#N)C(N)=NN21` (stereo not drawn), the cytotoxicity at 10 µM was 0.331%.

Turning to `CN(Cc1cscn1)C1CCCN(c2cccnn2)C1` (stereo not drawn), the cytotoxicity at 10 µM was -3.69%.

In the case of `COc1cccc(C2=CCN(CCN3CCOC3=O)CC2)c1`, the cytotoxicity at 10 µM was -7.52%.

For `CSCCCN1CCCC1c1noc(C(C)C)n1` (stereo not drawn), the cytotoxicity at 10 µM is -12.5%.

For the compound `NC(=O)NC1(C(=O)N2CCc3c(Cl)cccc3C2)CCCCC1`, the cytotoxicity at 10 µM was -3.45%.

As to `CCc1nsc(N2CCN(C(=O)c3ccnc(N(C)C)c3)CC2)n1`, the cytotoxicity at 10 µM was -2.48%.

For the compound `COc1cc(F)c(C(=O)N2C[C@@H](CN(C)CCO)[C@@H](CO)C2)c(F)c1`, the cytotoxicity at 10 µM is -1.53%.

As to `O=C1CCc2ccccc2N1CCCn1cnnn1`, the cytotoxicity at 10 µM was 3.92%.

With `CCOC(=O)N1CCN(c2nc(NCCCO)c3ccccc3n2)CC1`, the cytotoxicity at 10 µM was -9.21%.

Take `CC(NC(=O)NCC(C)(C)O)c1ccc(-c2cncnc2)cc1` (stereo not drawn): the cytotoxicity at 10 µM was determined as 6.27%.

As to `CCC(CCO)NS(=O)(=O)c1ccc(Br)cn1` (stereo not drawn), the cytotoxicity at 10 µM was determined as 6.62%.

On to `COc1ccc(-c2cc(C3CCOC3)c(C#N)c(N)n2)cn1` (stereo not drawn), for which the cytotoxicity at 10 µM was found to be 10.2%.

As to `CCOCCN1CCN(C=C2NN=C(c3occc3C)O2)CC1CC` (stereo not drawn), the cytotoxicity at 10 µM was -50.3%.

For `CCSc1ccc(C(=O)N2CCCCC2C(=O)NC(C)(C)C)cn1` (stereo not drawn), the cytotoxicity at 10 µM was -7.69%.

`Cc1cc(C)n(C2CCCN(C(=O)Cc3cccs3)C2)n1` (stereo not drawn): the cytotoxicity at 10 µM is -20.8%.

The values are drawn from ChEMBL document CHEMBL4513216, “Probing the Open Global Health Chemical Diversity Library for Multistage-Active Starting Points for Next-Generation Antimalarials” (ACS Infect Dis, 2020).
